Key:
Assay type in all cases: cell-based
[1] = target: Glutamate NMDA receptor; Grin1/Grin2a (Rattus norvegicus) (UniProt P35439+Q00959); experiment: Inhibition of rat recombinant GluN1/2A expressed in Xenopus oocytes assessed as inhibition of glutamate/glycine-evoked channel current at 100 nM at holding potential of -80 mV by two-electrode voltage clamp technique
Method in brief: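 Single-concentration screen at 100 nM on oocytes expressing GluN1/2A (1:10 cRNA ratio), two-electrode clamp at −80 mV, rt, in frog Ringer's. Percent inhibition of current evoked by 100 μM L-glutamate plus 100 μM glycine, with compound bath-applied in Ringer's.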

Glutamate receptor 1 = Glutamate receptor 1 (Rattus norvegicus, UniProt P19490); experiment: Inhibition of rat recombinant GluA1 expressed in Xenopus oocytes assessed as inhibition of glutamate-induced channel current at holding potential of -80 mV by two-electrode voltage clamp technique
Method in brief: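 GluA1_i cRNA (25 nL at 1 ng/nL) injected into collagenase-treated oocytes, kept at 17 °C in Barth's medium (pH 7.4) with gentamicin, recorded 2−4 days later. Held at −80 mV, rt, superfused with frog Ringer's (BaCl₂, pH 7.6). Antagonist co-applied with 300 μM L-glutamate at rising concentrations. Curves from 3−8 oocytes fitted to a Hill equation for IC50.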

[2] = target: Glutamate receptor 1 (Rattus norvegicus) (UniProt P19490); experiment: Inhibition of rat recombinant GluA1 expressed in Xenopus oocytes assessed as inhibition of glutamate-induced channel current at 100 nM at holding potential of -80 mV by two-electrode voltage clamp technique
Method in brief: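 Xenopus oocytes injected with GluA1_i cRNA (25 nL of 1 ng/nL), kept 2–4 days at 17 °C in Barth's medium with gentamicin. Two-electrode voltage clamp at room temperature in superfused frog Ringer's (Ba2+-containing, pH 7.6). Current evoked by 300 μM L-glutamate; test compound at 100 nM added by bath, co-applied with agonist. Percent inhibition of the evoked current recorded.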

[3] = target: Glutamate NMDA receptor; Grin1/Grin2a (Rattus norvegicus, UniProt P35439+Q00959); experiment: Inhibition of rat recombinant GluN1/2A expressed in Xenopus oocytes assessed as inhibition of glutamate/glycine-evoked channel current at holding potential of -80 mV by two-electrode voltage clamp technique
Method in brief: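 Oocytes were injected with GluN1/N2A cRNA at a 1:10 ratio (25 nL at 0.5 ng/nL), incubated at 17 °C in Barth's medium with gentamicin, and recorded after 2−4 days. Clamp at −80 mV, rt, in frog Ringer's (BaCl₂, pH 7.6). Increasing antagonist was co-applied with 100 μM L-glutamate plus 100 μM glycine. IC50 came from a Hill fit over 3−8 oocytes.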

Rattus norvegicus = organism: Rattus norvegicus; experiment: Selectivity ratio of IC50 for rat recombinant GluN1/2A expressed in Xenopus oocytes to IC50 for rat recombinant GluA1 expressed in Xenopus oocytes

Glutamate receptor 1, sequence (P19490 whole entry, the tested form may be a part): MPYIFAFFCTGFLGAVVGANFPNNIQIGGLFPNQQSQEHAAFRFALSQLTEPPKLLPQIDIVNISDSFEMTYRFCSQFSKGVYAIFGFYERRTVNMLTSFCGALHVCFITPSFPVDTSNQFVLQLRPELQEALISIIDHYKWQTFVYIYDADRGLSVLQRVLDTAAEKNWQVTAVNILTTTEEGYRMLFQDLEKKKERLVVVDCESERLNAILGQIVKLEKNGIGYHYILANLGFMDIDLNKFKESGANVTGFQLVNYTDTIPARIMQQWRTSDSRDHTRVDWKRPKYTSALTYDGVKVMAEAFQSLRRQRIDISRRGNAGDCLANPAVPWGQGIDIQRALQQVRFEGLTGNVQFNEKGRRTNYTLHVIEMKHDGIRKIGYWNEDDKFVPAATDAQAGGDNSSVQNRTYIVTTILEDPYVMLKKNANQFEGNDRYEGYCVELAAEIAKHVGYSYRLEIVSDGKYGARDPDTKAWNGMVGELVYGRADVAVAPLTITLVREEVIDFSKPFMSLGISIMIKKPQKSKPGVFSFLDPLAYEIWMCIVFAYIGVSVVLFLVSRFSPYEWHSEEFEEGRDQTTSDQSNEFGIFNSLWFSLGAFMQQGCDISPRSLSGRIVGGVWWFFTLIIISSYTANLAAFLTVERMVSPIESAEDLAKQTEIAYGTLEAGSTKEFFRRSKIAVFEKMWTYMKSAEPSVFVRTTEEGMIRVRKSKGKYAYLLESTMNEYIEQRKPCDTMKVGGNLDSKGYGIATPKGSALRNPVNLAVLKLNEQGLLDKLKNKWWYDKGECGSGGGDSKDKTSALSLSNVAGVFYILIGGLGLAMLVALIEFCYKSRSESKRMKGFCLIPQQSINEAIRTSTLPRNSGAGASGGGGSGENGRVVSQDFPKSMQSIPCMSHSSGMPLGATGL
Glutamate receptor 1 (Rattus norvegicus), sequence (P19490 whole entry, the tested form may be a part): as above

SMILES	inhibition [1] [%]	IC50 (Glutamate receptor 1) [nM]	inhibition [2] [%]	IC50 [3] [nM]	Ratio IC50 (Rattus norvegicus)
NCCCNCCCCNCCCNCCCNCCCNC(=O)Cc1c[nH]c2ccccc12	> 90	–	–	–	–
NCCCNCCCCNCCCNCCCN(O)CCCNC(=O)Cc1c[nH]c2cccc(O)c12	> 90	–	–	–	–
NCCCNCCCCNCCCNCCCNCCCNC(=O)Cc1ccc(O)cc1O	> 90	–	–	–	–
NCCCNCCCCNCCCNCCCNCCCNC(=O)Cc1c[nH]c2cccc(O)c12	> 90	–	–	–	–
C[N+](C)(CCCC[C@H](N)C(=O)NCCCCCNC(=O)[C@H](CC(N)=O)NC(=O)Cc1c[nH]c2cccc(O)c12)CCCNC(=O)[C@@H](N)CCCNC(=N)N	< 20	123	> 40	3850	–
CN(CCCC[C@H](N)C(=O)NCCCCCNC(=O)[C@H](CC(N)=O)NC(=O)Cc1c[nH]c2ccccc12)CCCNC(=O)[C@@H](N)CCCNC(=N)N	< 20	–	> 40	–	–
N=C(N)NCCC[C@H](N)C(=O)NCCCNCCCC[C@H](N)C(=O)NCCCCCNC(=O)[C@H](CC(N)=O)NC(=O)Cc1c[nH]c2ccccc12	< 20	–	81	–	–
N=C(N)NCCC[C@H](N)C(=O)NCCCNCCCC[C@H](N)C(=O)NCCCCCNC(=O)[C@H](CC(N)=O)NC(=O)Cc1c[nH]c2cccc(O)c12	< 20	15	84	387	26
CN(CCCC[C@H](N)C(=O)NCCCCCNC(=O)[C@H](CC(N)=O)NC(=O)Cc1c[nH]c2cccc(O)c12)CCCNC(=O)[C@@H](N)CCCNC(=N)N	< 20	52	> 40	1630	–
NCCCNCCCCNCCCNCCCN(O)CCCNC(=O)Cc1c[nH]c2ccccc12	> 90	11	–	12	–
C[N+](C)(CCCC[C@H](N)C(=O)NCCCCCNC(=O)[C@H](CC(N)=O)NC(=O)Cc1c[nH]c2ccccc12)CCCNC(=O)[C@@H](N)CCCNC(=N)N	< 20	–	> 40	–	–

Source: ChEMBL document CHEMBL3286218, “Structure-activity relationship studies of N-methylated and N-hydroxylated spider polyamine toxins as inhibitors of ionotropic glutamate receptors” (J Med Chem, 2014)
